# High-throughput results as filed in PubChem BioAssay.
# Rows were chosen to be rich in hits. Some 4.5% of all compounds tested hit in one or more screens of this group.
# OX1R antag-1: OX1R (HCRTR1) antagonists, primary screen, fluorescence, CHO/OX1R cells, Fluo-8 calcium, orexin A | Orexin/Hypocretin receptor type 1 (Homo sapiens), O43613 | AID 434989, 2010 | hit rate 0.43% among 330,000 | Fluo-8 calcium fluorescence | inhibition, % at 5 µM;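 active means inhibition above its plate's threshold, mean inhibition of all tested compounds on the plate plus 3 SD, cut at about 37% in these data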
# Target sequence (O43613 whole entry, looked up): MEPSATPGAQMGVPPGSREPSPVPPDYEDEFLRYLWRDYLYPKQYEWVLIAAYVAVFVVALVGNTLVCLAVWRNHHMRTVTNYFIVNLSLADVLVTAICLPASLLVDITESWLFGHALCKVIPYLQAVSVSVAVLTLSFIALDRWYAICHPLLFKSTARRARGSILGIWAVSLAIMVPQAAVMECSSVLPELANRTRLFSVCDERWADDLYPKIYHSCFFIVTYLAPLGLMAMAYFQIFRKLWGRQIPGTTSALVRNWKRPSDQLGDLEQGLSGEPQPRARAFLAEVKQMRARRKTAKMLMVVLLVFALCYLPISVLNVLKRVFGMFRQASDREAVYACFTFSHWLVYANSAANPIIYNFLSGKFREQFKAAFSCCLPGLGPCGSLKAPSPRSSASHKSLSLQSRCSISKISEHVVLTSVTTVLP
# OX1R antag-2: antagonists of human orexin 1 receptor (OX1R); hit rate 1.8% among 330,000; AID 485270, 2010; inhibition, % at 6.6 µM; Orexin/Hypocretin receptor type 1 (Homo sapiens), O43613; OX1R-expressing cells, FRET antagonist read-out; in the data active means inhibition mostly above about 38%, no sharp cut-off; inactive means mostly below about 40%
# TAAR1 ag: human TAAR1 agonists, primary screen, Fluo-8 calcium fluorescence, CHO RD-HGA16 cells; hit rate 0.99% among 360,000; activation, % at 3 µM; vehicle wells 0%, saturating PEA agonist 100%; AID 624467, 2012;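 active means activation above the mean activation of all test compounds in the run plus 3 SD, cut at about 38% in these data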
# Target sequence (Q96RJ0 whole entry, looked up): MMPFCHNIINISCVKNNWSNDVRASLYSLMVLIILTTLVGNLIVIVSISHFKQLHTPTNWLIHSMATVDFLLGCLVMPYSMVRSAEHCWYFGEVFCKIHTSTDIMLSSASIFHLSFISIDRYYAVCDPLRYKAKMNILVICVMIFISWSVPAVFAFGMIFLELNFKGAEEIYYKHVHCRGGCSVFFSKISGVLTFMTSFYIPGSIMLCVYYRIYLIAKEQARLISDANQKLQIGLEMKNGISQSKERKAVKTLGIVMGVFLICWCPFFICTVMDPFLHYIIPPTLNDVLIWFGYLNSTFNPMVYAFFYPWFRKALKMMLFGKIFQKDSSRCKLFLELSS
#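 Test system: RD-HGA16 (CHO) cells co-expressing Gα16 and hTAAR1 / Benchmarks: DMSO vehicle as 0%, PEA at EC100 as 100% / Repeats: no replicates (n 1) / Measure: % activation from peak over basal fluorescence ratio, DMSO-to-PEA scaled / Timing: 17-24 h plating, Fluo-8 75 min 37 °C, 30 min RT / Technique: kinetic Fluo-8 calcium fluorescence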
# CHO parental Ca: ATP-evoked calcium signal inhibitors, parental CHO, primary screen, counter-screen for OX1R antagonist project, cell-based, fluorescence, Fluo-8 calcium dye | parental CHO-K1, ATP-induced calcium, Fluo-8 fluorescence | inhibition, % at 5.6 µM | hit rate 0.63% among 330,000 | AID 463079, 2010;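 active means inhibition above that plate's mean sample inhibition plus 3 SD, cut at about 26% in these data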
#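 Test system: untransfected parental CHO cell line. Compound: one dose, 5.6 µM nominal. Detection: intracellular calcium via Fluo-8 no-wash fluorescent dye. Measure: % inhibition. Benchmarks: ATP-challenged DMSO wells low, unchallenged DMSO wells high.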
# GPR7 antagonist: GPR7 receptor antagonists, primary screen, cell-based, fluorescence, single concentration | Neuropeptides B/W receptor type 1 (Homo sapiens), P48145 | GPR7-expressing cells, fluorescence antagonist assay | inhibition, % at 4.4 µM | hit rate 1.1% among 290,000 | AID 1861, 2009; in the data active means inhibition above about 16%, passing the limit was not always enough;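 further: cells stimulated with the agonist NPW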
# TAAR1 antagonist: human TAAR1 antagonists, primary screen, Fluo-8 calcium fluorescence, CHO RD-HGA16 cells | antagonist | inhibition, % at 3 µM | hit rate 1.5% among 360,000;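 active means inhibition above a per-plate cutoff, the mean inhibition of test compounds on that plate plus 3 SD, cut at about 49% in these data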
#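 Assay system: RD-HGA16 CHO cells with stable hTAAR1 and Gα16 / Reagent: EC80 β-phenethylamine stimulus / Doses: 3 µM, single point / Timing: dye loading 75 min at 37 °C, then 30 min room temperature / Measured by: Fluo-8 intracellular calcium dye fluorescence, real-time kinetic reads / Controls: vehicle wells and EC80 agonist wells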
# OX1R Ca confirm: OX1R (HCRTR1) antagonists, confirmation, fluorescence, CHO/OX1R cells, Fluo-8 calcium, orexin A; AID 492963, 2010; hit rate 38% among 1,100; shares compounds with OX1R antag-1; inhibition, % at 5 µM; orexin A calcium Fluo-8 fluorescence; in the data active means inhibition above about 29%
# CHO Ca counter: ATP-evoked calcium inhibition in parental CHO, counter-screen for OX1R antagonist project, cell-based, fluorescence, CHO-K1, triplicate. shares compounds with OX1R antag-1. ATP-induced calcium, Fluo-8 fluorescence. inhibition, % at 5.6 µM. hit rate 9.3% among 1,100. AID 492965, 2010;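 active means inhibition above a per-plate limit, the mean inhibition of that plate's test compounds plus 3 SD, cut at about 25% in these data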
# OX1R HTRF conf: OX1R (HCRTR1) antagonists, confirmation, cell-based, HTRF; AID 492964, 2010; shares compounds with OX1R antag-2; inhibition, % at 6.6 µM; OX1R-expressing cells, HTRF antagonist assay; hit rate 49% among 1,800; in the data active means inhibition above about 55%;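 further: CHO cells expressing OX1R stimulated with orexin A at about EC80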
# CHO-K1 HTRF cnt: signal inhibition in parental CHO-K1 cells, counter-screen for OX1R antagonist project, cell-based, HTRF; shares compounds with OX1R antag-2; HTRF counterscreen; hit rate 48% among 1,800; inhibition, % at 6.6 µM; in the data active means inhibition above about 17%
# TAAR1 nonsel count: nonselective antagonists in TAAR1 counter-screen cells, counter-screen for hTAAR1 antagonist project, cell-based, fluorescence, calcium; shares compounds with TAAR1 antagonist; counterscreen cell line, antagonist mode; inhibition, % at 3 µM; hit rate 77% among 2,400; in the data active means inhibition above about 22%;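 further: CHO-Ga16 host cells stimulated with ATP at an EC80 level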
# TAAR1 ant conf: human TAAR1 antagonists, retest of hits, confirmation, cell-based, fluorescence; shares compounds with TAAR1 antagonist; TAAR1-expressing cells, fluorescence antagonist read-out; inhibition, % at 3 µM; hit rate 40% among 2,400; AID 651785, 2012; in the data active means inhibition above about 49%;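 further: CHO-Ga16 host cells challenged with agonist PEA near its EC80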
# Ga16 ag counter-1: calcium activation in Ga16-expressing cells, counter-screen for TAAR1 antagonist project, cell-based, fluorescence. shares compounds with TAAR1 antagonist. agonist counterscreen. activation, % at 3 µM. hit rate 18% among 2,400. AID 651953, 2012; in the data active means activation above about 12%
# TAAR1 ag counter: TAAR1 activation by candidate antagonists – cell-based, fluorescence, counter-screen for TAAR1 antagonist project; shares compounds with TAAR1 antagonist; hTAAR1 cell line, agonist mode; activation, % at 3 µM; hit rate 2% among 2,400; AID 651955, 2012; in the data active means activation above about 37%;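 further: CHO cells stably expressing TAAR1 with calcium dye readout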
# TAAR1 ag conf: human TAAR1 agonists, retest of hits, confirmation, Fluo-8 calcium fluorescence, CHO RD-HGA16 cells; shares compounds with TAAR1 ag; scaled: DMSO 0%, maximal phenethylamine 100%; activation, % at 3 µM; hit rate 82% among 2,400;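 active means activation above a cutoff set at the run's mean compound activation plus 3 SD, cut at about 39% in these data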
# Ga16 ag counter-2: nonselective calcium mobilization agonists, CHO-Ga16 cells, counter-screen for hTAAR1 agonist project, cell-based, fluorescence, CHO-Ga16 parental line; Fluo-8 calcium fluorescence; normalized to maximal ATP response, DMSO zero; hit rate 50% among 2,400; shares compounds with TAAR1 ag; AID 651787, 2012; activation, % at 3 µM;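 active means activation above the run cutoff, the mean activation over all tested wells plus 3 SD, cut at about 12% in these data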
# TAAR1 desensitize: TAAR1 desensitization by agonist hits, confirmation, counter-screen for TAAR1 agonist project, cell-based, fluorescence, tachyphylaxis; shares compounds with TAAR1 ag; CHO RD-HGA16 hTAAR1, Fluo-8 calcium, beta-PEA response inhibition; inhibition, % at 3 µM; hit rate 46% among 2,400; AID 651951, 2012;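 active means inhibition above the run cutoff, the mean inhibition of all test compounds plus 3 SD, cut at about 49% in these data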;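 further: beta-PEA stimulus applied at its EC80; loss of beta-PEA calcium signal after compound pretreatment read as receptor desensitization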
# Ga16 nonsel ant: inhibition of ATP-evoked calcium response in CHO-Ga16 cells, counter-screen for TAAR1 agonist project, cell-based, fluorescence; shares compounds with TAAR1 ag; CHO-Ga16 ATP-induced calcium, Fluo-8 fluorescence; inhibition, % at 3 µM; hit rate 39% among 2,400;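 active means inhibition above the plate's mean compound inhibition plus 3 SD, computed per plate, cut at about 22% in these data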
# Hits are given with their value; i = inactive; nt = not tested or not shown.
SMILES,OX1R antag-1,OX1R antag-2,TAAR1 ag,CHO parental Ca,GPR7 antagonist,TAAR1 antagonist,OX1R Ca confirm,CHO Ca counter,OX1R HTRF conf,CHO-K1 HTRF cnt,others
COC(=O)[C@]12C[C@H](CC(=O)N3CCSCC3)C(=O)N(Cc3ccc4c(c3)OCO4)C1=C[C@H](COCc1ccccc1)O[C@@H]2C,nt,nt,i,nt,nt,i,nt,nt,nt,nt,
CCCCNC(=O)[C@@H]1CC=C[C@@H]2CCN(Cc3ccc(Cl)c(Cl)c3)C(=O)[C@@H]21,47.5,90.7,i,i,nt,i,i,i,75.3,i,
CCC(=O)c1ccc(OC(=O)c2ccc(Br)o2)cc1,i,i,123,i,i,84,38,39,nt,nt,TAAR1 ag conf=76;Ga16 ag counter-2=71;TAAR1 desensitize=64;Ga16 nonsel ant=51
CCCOC(=O)c1ccc(Oc2c(-c3ccc(OC)cc3O)n[nH]c2C)cc1,i,i,i,i,i,i,nt,nt,nt,nt,
C/C(=N/NC(=O)c1ccncc1)c1cc2ccc(O)cc2oc1=O,i,i,90,i,i,i,66,54,nt,nt,TAAR1 ag conf=134;Ga16 ag counter-2=153;TAAR1 desensitize=i;Ga16 nonsel ant=i
c1ccc(Nc2nc(NCc3ccco3)c3ccccc3n2)cc1,i,i,56,i,i,i,i,i,nt,nt,TAAR1 ag conf=84;Ga16 ag counter-2=i;TAAR1 desensitize=85;Ga16 nonsel ant=29
COC(=O)[C@@]12C[C@@H](CC(=O)N3CCC(c4ccccc4)CC3)C(=O)N(CCc3ccc(OC)c(OC)c3)C1=CCC(C)(C)C2,nt,nt,i,nt,nt,i,nt,nt,nt,nt,
O=C(Nc1cccc(Cl)c1)c1ccc(F)c(S(=O)(=O)NCc2ccc3c(c2)OCO3)c1,59.2,83.2,i,i,i,i,48.2,i,75.8,i,
O=C(c1ccco1)N1CCN(c2ncnc3scc(-c4ccccc4)c23)CC1,i,i,i,i,i,i,nt,nt,nt,nt,
O=C(Nc1nnc(-c2ccccc2Cl)o1)c1nc2ccccc2s1,i,i,134,i,i,74,i,i,nt,nt,TAAR1 ag conf=113;Ga16 ag counter-2=81;TAAR1 desensitize=64;Ga16 nonsel ant=36
Cc1cc(C(=O)N/N=C/c2c(C)[nH]n(-c3ccccc3)c2=O)n[nH]1,i,i,i,i,i,i,nt,nt,nt,nt,
CC(=O)c1cccc(NC(=O)c2ccc(N(Cc3ccccc3C)S(C)(=O)=O)cc2)c1,i,i,i,i,i,57,i,i,nt,nt,TAAR1 nonsel count=37;TAAR1 ant conf=50;Ga16 ag counter-1=12;TAAR1 ag counter=i
CN(C)c1ccc(/C=N/NC(=O)c2nnn(-c3nonc3N)c2CN(C)c2ccccc2)cc1,i,i,i,i,i,i,nt,nt,nt,nt,
CNc1oc(-c2cccc3ccccc23)nc1C#N,91.5,89.8,i,i,i,i,67.5,i,94.5,i,
O=C(Nc1cccc(F)c1)C1CCCN1S(=O)(=O)c1cccc2cccnc12 (stereo not drawn),i,71,i,i,i,i,31,i,89,i,
N#CCSc1nc(-c2ccccc2)nc2ccccc12,i,94,i,i,i,i,nt,nt,89,i,
CCOC(=O)c1ccc(NC(=S)N2CCSC2c2ccc(Cl)cc2)cc1 (stereo not drawn),i,i,123,i,i,105,91,73,nt,nt,TAAR1 ag conf=136;Ga16 ag counter-2=94;TAAR1 desensitize=106;Ga16 nonsel ant=80
COc1ccc(CN2CC[C@H]3C=CC[C@@H](C(=O)Nc4ccc(Cl)c(C(F)(F)F)c4)[C@H]3C2=O)cc1OC,63.4,86.3,i,i,nt,i,69.8,i,89.3,i,
CC1(C(=O)OCC(=O)Nc2nc(-c3ccc(F)c(F)c3)cs2)CC1(Cl)Cl (stereo not drawn),i,i,i,i,i,88,i,i,nt,nt,TAAR1 nonsel count=49;TAAR1 ant conf=76;Ga16 ag counter-1=i;TAAR1 ag counter=i
CCCNC(=O)C1(C)CCCN(C(=O)c2ccc3ccccc3c2)C1 (stereo not drawn),nt,nt,i,nt,nt,i,nt,nt,nt,nt,
COc1ccc(CNC(=O)C(c2ccc(C)o2)N(Cc2cccs2)C(=O)Cc2cccs2)cc1 (stereo not drawn),46,i,i,i,i,87,i,i,nt,nt,TAAR1 nonsel count=42;TAAR1 ant conf=68;Ga16 ag counter-1=i;TAAR1 ag counter=i
c1ccc(SC23CCCCN(CCC2)[C@]32CO2)cc1 (stereo partly drawn),nt,nt,i,nt,nt,i,nt,nt,nt,nt,
O=C(C(=O)N1CCC(CNC(=O)C2COc3ccccc3O2)CC1)c1cccs1 (stereo not drawn),nt,nt,i,nt,nt,i,nt,nt,nt,nt,
